Assay results from ChEMBL document CHEMBL1156071, “Novel L-xylose derivatives as selective sodium-dependent glucose cotransporter 2 (SGLT2) inhibitors for the treatment of type 2 diabetes” (J Med Chem, 2009).

Experiments:
[1] = target: T1, Sodium/glucose cotransporter 2 (Homo sapiens, UniProt P31639); test: Inhibition of human SGLT2 expressed in HEK293 cells assessed as inhibition of [14C]alpha-methylglucopyranoside uptake; assay type: cell-based
T1 sequence (P31639 whole entry): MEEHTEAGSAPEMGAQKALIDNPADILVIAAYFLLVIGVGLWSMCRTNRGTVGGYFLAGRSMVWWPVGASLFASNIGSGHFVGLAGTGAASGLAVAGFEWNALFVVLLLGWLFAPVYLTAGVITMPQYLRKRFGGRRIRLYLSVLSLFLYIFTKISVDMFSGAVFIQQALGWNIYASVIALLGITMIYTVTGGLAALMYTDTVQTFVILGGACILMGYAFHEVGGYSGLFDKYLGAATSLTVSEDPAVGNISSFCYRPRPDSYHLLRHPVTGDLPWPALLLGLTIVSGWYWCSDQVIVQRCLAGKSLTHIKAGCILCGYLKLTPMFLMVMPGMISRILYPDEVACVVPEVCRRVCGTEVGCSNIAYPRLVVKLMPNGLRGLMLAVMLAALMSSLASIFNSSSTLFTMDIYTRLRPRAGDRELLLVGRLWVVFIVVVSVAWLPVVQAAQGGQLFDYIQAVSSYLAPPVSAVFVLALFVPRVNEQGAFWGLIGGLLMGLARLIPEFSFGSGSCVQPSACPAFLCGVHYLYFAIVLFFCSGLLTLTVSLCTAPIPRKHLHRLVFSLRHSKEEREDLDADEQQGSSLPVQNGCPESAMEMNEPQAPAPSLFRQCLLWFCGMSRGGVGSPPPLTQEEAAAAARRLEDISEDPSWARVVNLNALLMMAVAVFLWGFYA
Summary of the method: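 Cells stably expressing human SGLT2 were used to measure sodium-coupled uptake of [14C]α-methylglucopyranoside, a metabolically stable SGLT-specific glucose analogue. Uptake was measured across increasing compound concentrations, and IC50 was derived from the inhibition of uptake.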

[2] = target: T2, Sodium/glucose cotransporter 2 (Mus musculus, UniProt Q923I7); test: Inhibition of mouse SGLT2-mediated [14C]alpha-methylglucopyranoside uptake by cell based assay
T2 sequence (Q923I7 whole entry): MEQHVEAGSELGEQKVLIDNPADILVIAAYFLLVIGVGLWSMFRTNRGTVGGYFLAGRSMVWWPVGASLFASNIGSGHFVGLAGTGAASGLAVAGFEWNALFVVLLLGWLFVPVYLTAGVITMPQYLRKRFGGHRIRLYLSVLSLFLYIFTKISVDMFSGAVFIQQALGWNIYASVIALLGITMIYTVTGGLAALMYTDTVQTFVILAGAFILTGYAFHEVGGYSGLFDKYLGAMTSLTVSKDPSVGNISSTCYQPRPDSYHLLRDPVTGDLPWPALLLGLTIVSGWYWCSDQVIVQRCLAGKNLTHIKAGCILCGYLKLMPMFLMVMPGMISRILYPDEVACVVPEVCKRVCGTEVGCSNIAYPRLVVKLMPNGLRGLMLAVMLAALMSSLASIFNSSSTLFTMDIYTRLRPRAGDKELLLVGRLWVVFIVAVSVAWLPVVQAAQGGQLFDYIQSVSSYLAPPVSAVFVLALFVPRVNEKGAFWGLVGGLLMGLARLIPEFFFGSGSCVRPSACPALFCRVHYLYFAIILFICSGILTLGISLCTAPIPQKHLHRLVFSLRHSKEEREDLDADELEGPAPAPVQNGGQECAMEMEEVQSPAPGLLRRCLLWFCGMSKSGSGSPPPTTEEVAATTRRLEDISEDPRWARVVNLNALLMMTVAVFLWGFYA

Structure (SMILES)	IC50 [1]	IC50 [2]
CCOc1ccc(Cc2cc([C@H]3OC(OC)[C@H](O)[C@@H](O)[C@@H]3O)ccc2Cl)cc1 (stereo partly drawn)	> 30000 nM	9200 nM
COC1O[C@@H](c2ccc(Cl)c(Cc3ccc(Oc4nccs4)cc3)c2)[C@H](O)[C@@H](O)[C@@H]1O (mixture of isomers)	150 nM	60 nM
CCOc1ccc(Cc2cc([C@@H]3OC(OCC)[C@@H](O)[C@H](O)[C@H]3O)ccc2Cl)cc1 (mixture of isomers)	58 nM	19 nM
COC1O[C@@H](c2ccc(Cl)c(Cc3ccc(O[C@H]4CCN(C)C4)cc3)c2)[C@H](O)[C@@H](O)[C@@H]1O (mixture of isomers)	170 nM	92 nM
CCOc1ccc(Cc2cc([C@@H]3OC(OC)[C@H](F)[C@H](O)[C@H]3O)ccc2Cl)cc1 (mixture of isomers)	600 nM	220 nM
CCOc1ccc(Cc2cc([C@@H]3OC(O)[C@@H](O)[C@H](O)[C@H]3O)ccc2Cl)cc1 (mixture of isomers)	280 nM	100 nM
CCOc1ccc(Oc2cc([C@@H]3OC(OC)[C@@H](O)[C@H](O)[C@H]3O)ccc2Cl)cc1 (mixture of isomers)	2400 nM	1900 nM
COC1O[C@@H](c2ccc(Cl)c(Cc3ccc(OCCO)cc3)c2)[C@H](O)[C@@H](O)[C@@H]1O (mixture of isomers)	36 nM	9.5 nM
CCOc1ccc(-c2cccc([C@@H]3OC(OC)[C@@H](O)[C@H](O)[C@H]3O)c2)cc1 (mixture of isomers)	4600 nM	1900 nM
CCOc1ccc(Cc2cc([C@@H]3OC(OCc4ccccc4)[C@@H](O)[C@H](O)[C@H]3O)ccc2Cl)cc1 (mixture of isomers)	620 nM	330 nM
COCCOc1ccc(Cc2cc([C@@H]3OC(OC)[C@@H](O)[C@H](O)[C@H]3O)ccc2Cl)cc1 (mixture of isomers)	45 nM	16 nM
CCOc1ccc(Cc2cc([C@@H]3OC(OCCN(C)C)[C@@H](O)[C@H](O)[C@H]3O)ccc2Cl)cc1 (mixture of isomers)	3600 nM	2200 nM
COC1O[C@@H](c2ccc(Cl)c(Cc3ccc(O)cc3)c2)[C@H](O)[C@@H](O)[C@@H]1O (mixture of isomers)	32 nM	8 nM
CCOc1ccc(Cc2cccc([C@@H]3OC(OC)[C@@H](O)[C@H](O)[C@H]3O)c2)cc1 (mixture of isomers)	1100 nM	220 nM
